Assays:
[1] = biological target: Kappa-type opioid receptor (Cavia porcellus) (UniProt P41144); assay: Antagonist potency was determined using ethylketazocine at kappa-opioid receptor in electrically stimulated guinea pig ileal longitudinal muscle (GPI); IC50 ratio; assay type: functional
Procedure, shortened: (§1)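 Electrically stimulated tissue: agonists were morphine (μ) and ethylketazocine (κ) in guinea pig ileal longitudinal muscle, and DADLE (δ) in mouse vas deferens. Antagonist at 100 nM was incubated 15 min. IC50 ratio is agonist IC50 with antagonist divided by control IC50 in the same preparation, n ≥ 3, ±SE.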

[2] = biological target: Mu-type opioid receptor (Cavia porcellus) (UniProt P97266); assay: Antagonist potency using morphine at mu-opioid receptor in electrically stimulated guinea pig ileal longitudinal muscle (GPI); IC50 ratio; assay type: functional; procedure, shortened: as §1
[3] = biological target: Opioid receptors; mu & delta (Homo sapiens) (UniProt P41143+P35372); assay: Selectivity ratio is the ratio between delta and mu receptor; assay type: protein assay
Procedure, shortened: (§2)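 Selectivity ratio is the DADLE IC50 ratio divided by the morphine (δ/μ) or ethylketazocine (δ/κ) IC50 ratio. These IC50 ratios come from smooth muscle with 100 nM antagonist, 15 min. A value of 1 was used wherever an IC50 ratio was <1.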

[4] = biological target: Delta-type opioid receptor (Mus musculus) (UniProt P32300); assay: Antagonist potency was determined using D-Ala2, D-Leu5 enkephalin28 (DADLE) at delta-opioid receptor in mouse vas deferens (MVD); IC50 ratio; assay type: functional; procedure, shortened: as §1
[5] = biological target: Opioid receptors; delta & kappa (Homo sapiens) (UniProt P41145+P41143); assay: Selectivity ratio is the ratio between delta and kappa receptor; assay type: protein assay; procedure, shortened: as §2
[6] = biological target: Kappa-type opioid receptor (Mus musculus) (UniProt P33534); assay: Antagonist potency was determined using U-50,488 in kappa-opioid receptor by icv administration in mouse after 24 hr; ED50 ratio; assay type: functional, organism-based
Procedure, shortened: (§3)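 Mouse abdominal stretch antinociception assay. Antagonist was given icv at 5 nmol, with agonists tested 24 h later. DSLET and DPDPE were given icv; morphine and U50488 were given sc. ED50 ratio is agonist ED50 with antagonist divided by control ED50, with 95% confidence limits.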

[7] = biological target: Mu-type opioid receptor (Mus musculus) (UniProt P42866); assay: Antagonist potency was determined using morphine in mu-opioid receptor by icv administration in mouse after 24 hr; ED50 ratio; assay type: functional, organism-based; procedure, shortened: as §3
[8] = biological target: Delta-type opioid receptor (Mus musculus) (UniProt P32300); assay: Antagonist potency was determined using […] in delta2-opioid receptor by icv administration in mouse after 24 hr; ED50 ratio; assay type: functional, organism-based; procedure, shortened: as §3
[9] = biological target: Delta-type opioid receptor (Mus musculus) (UniProt P32300); assay: Antagonist potency was determined using DPDPE in delta1-opioid receptor by icv administration in mouse after 24 hr; ED50 ratio; assay type: functional, organism-based; procedure, shortened: as §3

Sequence of Delta-type opioid receptor (Mus musculus) (P32300 whole entry): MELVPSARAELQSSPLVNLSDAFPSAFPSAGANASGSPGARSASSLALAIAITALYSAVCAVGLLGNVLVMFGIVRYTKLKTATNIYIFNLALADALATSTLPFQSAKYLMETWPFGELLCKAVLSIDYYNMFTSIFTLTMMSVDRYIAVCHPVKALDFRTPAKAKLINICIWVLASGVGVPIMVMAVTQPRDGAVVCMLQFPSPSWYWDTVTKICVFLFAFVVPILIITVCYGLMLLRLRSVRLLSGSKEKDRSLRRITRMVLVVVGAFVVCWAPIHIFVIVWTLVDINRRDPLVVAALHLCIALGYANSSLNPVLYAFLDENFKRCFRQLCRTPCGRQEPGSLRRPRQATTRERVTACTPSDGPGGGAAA
Sequence of Opioid receptors; delta & kappa (Homo sapiens) (P41143 whole entry, looked up): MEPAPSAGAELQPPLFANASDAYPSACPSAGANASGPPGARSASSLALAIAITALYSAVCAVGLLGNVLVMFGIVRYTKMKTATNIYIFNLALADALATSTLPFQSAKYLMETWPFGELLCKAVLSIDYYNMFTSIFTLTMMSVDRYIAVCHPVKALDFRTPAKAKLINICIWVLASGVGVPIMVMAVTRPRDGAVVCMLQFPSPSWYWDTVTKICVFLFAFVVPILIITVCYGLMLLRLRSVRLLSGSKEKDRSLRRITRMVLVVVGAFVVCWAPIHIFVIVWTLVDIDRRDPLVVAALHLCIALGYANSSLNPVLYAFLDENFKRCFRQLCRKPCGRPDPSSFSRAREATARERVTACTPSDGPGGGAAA
Sequence of Opioid receptors; delta & kappa (Homo sapiens) (P41145 whole entry, looked up): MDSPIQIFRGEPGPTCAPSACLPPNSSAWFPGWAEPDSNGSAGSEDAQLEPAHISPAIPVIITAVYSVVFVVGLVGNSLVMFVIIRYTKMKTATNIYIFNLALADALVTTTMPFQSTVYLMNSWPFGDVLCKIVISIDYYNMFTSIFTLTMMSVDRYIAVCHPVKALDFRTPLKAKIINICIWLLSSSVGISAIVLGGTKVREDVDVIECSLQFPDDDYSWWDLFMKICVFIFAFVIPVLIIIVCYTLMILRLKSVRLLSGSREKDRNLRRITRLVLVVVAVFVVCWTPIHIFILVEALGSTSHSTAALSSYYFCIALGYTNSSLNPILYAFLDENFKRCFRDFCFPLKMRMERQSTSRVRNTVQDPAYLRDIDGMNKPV
Sequence of Opioid receptors; mu & delta (Homo sapiens) (P35372 whole entry, looked up): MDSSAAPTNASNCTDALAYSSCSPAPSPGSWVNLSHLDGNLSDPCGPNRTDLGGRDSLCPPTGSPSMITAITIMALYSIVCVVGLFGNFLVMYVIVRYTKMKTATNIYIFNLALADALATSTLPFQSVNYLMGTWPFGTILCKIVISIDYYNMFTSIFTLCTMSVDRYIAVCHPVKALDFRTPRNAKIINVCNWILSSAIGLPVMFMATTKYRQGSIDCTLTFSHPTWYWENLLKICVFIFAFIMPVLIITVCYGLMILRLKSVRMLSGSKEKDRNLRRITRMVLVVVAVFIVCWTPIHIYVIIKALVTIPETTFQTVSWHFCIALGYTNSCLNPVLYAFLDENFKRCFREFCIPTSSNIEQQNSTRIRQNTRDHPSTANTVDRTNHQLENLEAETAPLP
Sequence of Opioid receptors; mu & delta (Homo sapiens) (P41143 whole entry, looked up): as the sequence (P41143 whole entry, looked up) above
Sequence of Mu-type opioid receptor (Cavia porcellus) (P97266 whole entry): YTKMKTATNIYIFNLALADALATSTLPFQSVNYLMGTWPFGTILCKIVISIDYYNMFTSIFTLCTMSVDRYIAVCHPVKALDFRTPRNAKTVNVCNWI
Sequence of Kappa-type opioid receptor (Cavia porcellus) (P41144 whole entry): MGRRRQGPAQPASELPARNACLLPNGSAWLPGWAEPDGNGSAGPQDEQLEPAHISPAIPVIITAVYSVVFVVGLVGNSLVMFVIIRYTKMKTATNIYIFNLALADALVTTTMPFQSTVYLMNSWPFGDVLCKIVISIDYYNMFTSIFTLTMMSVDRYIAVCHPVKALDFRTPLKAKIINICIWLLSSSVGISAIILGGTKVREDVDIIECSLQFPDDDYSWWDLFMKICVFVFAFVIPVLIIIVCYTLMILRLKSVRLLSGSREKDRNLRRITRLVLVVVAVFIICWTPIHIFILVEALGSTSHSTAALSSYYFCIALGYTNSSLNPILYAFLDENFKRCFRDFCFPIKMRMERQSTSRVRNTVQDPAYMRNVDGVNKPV
Sequence of Kappa-type opioid receptor (Mus musculus) (P33534 whole entry): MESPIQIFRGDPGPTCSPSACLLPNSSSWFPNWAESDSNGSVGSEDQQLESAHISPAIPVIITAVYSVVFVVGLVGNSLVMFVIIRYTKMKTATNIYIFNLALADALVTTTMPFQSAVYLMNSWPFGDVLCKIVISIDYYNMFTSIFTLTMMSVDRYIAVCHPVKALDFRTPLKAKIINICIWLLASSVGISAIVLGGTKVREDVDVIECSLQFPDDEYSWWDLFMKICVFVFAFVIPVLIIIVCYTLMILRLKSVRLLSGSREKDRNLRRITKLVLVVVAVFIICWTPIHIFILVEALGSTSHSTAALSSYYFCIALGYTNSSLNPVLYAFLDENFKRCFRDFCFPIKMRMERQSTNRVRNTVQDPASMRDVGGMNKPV
Sequence of Mu-type opioid receptor (Mus musculus) (P42866 whole entry): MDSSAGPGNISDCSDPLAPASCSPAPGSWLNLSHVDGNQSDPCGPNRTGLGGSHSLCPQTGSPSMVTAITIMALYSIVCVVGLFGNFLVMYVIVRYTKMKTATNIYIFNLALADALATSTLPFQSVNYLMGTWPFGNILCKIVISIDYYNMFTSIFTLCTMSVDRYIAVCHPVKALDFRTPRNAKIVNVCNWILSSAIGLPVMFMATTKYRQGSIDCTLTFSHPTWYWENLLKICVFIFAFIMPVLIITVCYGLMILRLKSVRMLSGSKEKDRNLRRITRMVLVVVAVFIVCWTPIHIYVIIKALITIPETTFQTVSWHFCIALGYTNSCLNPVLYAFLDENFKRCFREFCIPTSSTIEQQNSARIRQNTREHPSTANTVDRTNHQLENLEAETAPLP

SMILES | Ratio [1] | Ratio [2] | Selectivity ratio [3] | Ratio [4] | Selectivity ratio [5] | Ratio [6] | Ratio [7] | Ratio [8] | Ratio [9]
O=[N+]([O-])c1cccc(Cn2c3c(c4ccccc42)C[C@@]2(O)[C@H]4Cc5ccc(O)c6c5[C@@]2(CCN4CC2CC2)[C@H]3O6)c1 | 0.6 | 0.9 | 112 | 112 | 112 |  |  |  | 
Oc1ccc2c3c1O[C@H]1c4c(c5ccccc5n4Cc4ccccc4)C[C@@]4(O)[C@@H](C2)N(CC2CC2)CC[C@]314 | 0.4 | 1.6 | 131 | 208 | 208 | 0.77 | 1.2 | 10 | 1.3
Nc1cccc(Cn2c3c(c4ccccc42)C[C@@]2(O)[C@H]4Cc5ccc(O)c6c5[C@@]2(CCN4CC2CC2)[C@H]3O6)c1 | 1.5 | 1.3 | 111 | 148 | 100 |  |  |  | 
O=[N+]([O-])c1ccccc1Cn1c2c(c3ccccc31)C[C@@]1(O)[C@H]3Cc4ccc(O)c5c4[C@@]1(CCN3CC1CC1)[C@H]2O5 | 0.8 | 2.3 | 13 | 31 | 31 |  |  |  | 
O=[N+]([O-])c1ccc(Cn2c3c(c4ccccc42)C[C@@]2(O)[C@H]4Cc5ccc(O)c6c5[C@@]2(CCN4CC2CC2)[C@H]3O6)cc1 | 0.4 | 0.5 | 38 | 38 | 38 |  |  |  | 
Nc1ccc(Cn2c3c(c4ccccc42)C[C@@]2(O)[C@H]4Cc5ccc(O)c6c5[C@@]2(CCN4CC2CC2)[C@H]3O6)cc1 | 1.5 | 2.7 | 106 | 288 | 188 | 0.64 | 1.1 | 5.9 | 
Nc1ccccc1Cn1c2c(c3ccccc31)C[C@@]1(O)[C@H]3Cc4ccc(O)c5c4[C@@]1(CCN3CC1CC1)[C@H]2O5 | 0.9 | 1 | 120 | 120 | 120 |  |  |  | 
Oc1ccc2c3c1O[C@H]1c4[nH]c5ccccc5c4C[C@@]4(O)[C@@H](C2)N(CC2CC2)CC[C@]314 | 1.3 | 11.2 | 41 | 459 | 353 |  |  |  | 
Oc1ccc2c3c1O[C@H]1c4c(c5ccccc5n4Cc4c(F)c(F)c(F)c(F)c4F)C[C@@]4(O)[C@@H](C2)N(CC2CC2)CC[C@]314 | 0.7 | 1.4 | 37 | 52 | 52 |  |  |  | 
